Laboratory results taken from ChEMBL document CHEMBL4261552, “4-Hydroxy-N-[3,5-bis(trifluoromethyl)phenyl]-1,2,5-thiadiazole-3-carboxamide: a novel inhibitor of the canonical NF-κB cascade” (Medchemcomm, 2017).
Calls of active or inactive are those of the source. No cut-off for these calls is given here.

Tests used:
Homo sapiens = species: Homo sapiens; test: Inhibition of canonical NF-kB signaling pathway in human THP1 cells assessed as reduction in LPS-induced IkBalpha degradation preincubated for 60 mins followed by LPS addition measured after 30 mins by immunoblot analysis; type: cell-based
Procedure, shortened: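 THP-1 cells in RPMI-1640 with 10% FBS. Cells exposed 60 min to compound, then 30 min to LPS 1 µg/mL. Lysates immunoblotted at 20 µg/lane for IκBα and β-actin, with ECL detection. Band signals normalized as % of control; apparent IC50 by non-linear regression; mean ± SD of three independent experiments.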

[1] = target: T1, Inhibitor of nuclear factor kappa-B kinase subunit alpha (Homo sapiens) (UniProt O15111); test: Induction of IKKalpha phosphorylation at S176/180 residues in TNFalpha-stimulated human Jurkat cells at 10 uM preincubated for 60 mins followed by TNFalpha-stimulation for 20 mins by immunoblot analysis; type: cell-based
T1 sequence (whole entry): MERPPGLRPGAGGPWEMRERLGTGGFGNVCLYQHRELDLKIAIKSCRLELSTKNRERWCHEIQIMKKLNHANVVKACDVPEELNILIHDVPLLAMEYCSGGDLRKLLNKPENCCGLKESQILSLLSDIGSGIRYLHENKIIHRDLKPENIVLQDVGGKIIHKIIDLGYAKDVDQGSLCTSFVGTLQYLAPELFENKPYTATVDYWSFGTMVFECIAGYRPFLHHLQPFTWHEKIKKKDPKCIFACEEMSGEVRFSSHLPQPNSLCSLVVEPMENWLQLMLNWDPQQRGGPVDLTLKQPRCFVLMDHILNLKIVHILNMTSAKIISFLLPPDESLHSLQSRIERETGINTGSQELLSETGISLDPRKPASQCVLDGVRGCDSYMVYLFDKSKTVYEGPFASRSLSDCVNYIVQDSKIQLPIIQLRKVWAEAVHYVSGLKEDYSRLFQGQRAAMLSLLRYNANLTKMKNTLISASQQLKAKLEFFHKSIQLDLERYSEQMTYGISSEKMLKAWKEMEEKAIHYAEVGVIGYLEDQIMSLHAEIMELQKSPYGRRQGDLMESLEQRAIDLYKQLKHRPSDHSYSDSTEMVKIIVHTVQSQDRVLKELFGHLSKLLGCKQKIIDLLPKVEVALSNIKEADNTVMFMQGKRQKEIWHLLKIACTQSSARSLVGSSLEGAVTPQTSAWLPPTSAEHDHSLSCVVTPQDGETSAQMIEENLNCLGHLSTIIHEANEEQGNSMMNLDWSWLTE
Procedure, shortened: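 Jurkat E6.1 cells in X-VIVO 15 with 10% FBS, passages 5–10, were pretreated 60 min with 10 µM compound (DMSO vehicle), then stimulated 20 min with TNFα 15 ng/mL. Lysates were made with protease and phosphatase inhibitors, 20 µg/lane was run on 12% SDS-PAGE, and IKKα/IKKβ phosphorylation was detected by immunoblot with ECL. Three independent experiments were run.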

Row | SMILES | inhibition (Homo sapiens) | Activity [1]
1 | O=C(Nc1cc(C(F)(F)F)cc(C(F)(F)F)c1)c1nsnc1O | Dose-dependent effect | –
2 | O=C(Nc1cc(C(F)(F)F)cc(C(F)(F)F)c1)c1cc(Cl)ccc1O [IMD-0354] | – | Active
